In ChEMBL document CHEMBL1121364, “Nucleoside conjugates as potential antitumor agents. 3. Synthesis and antitumor activity of 1-(beta-D-arabinofuranosyl)cytosine conjugates of corticosteroids” (1980):

Columns and labels:
L1210 [1] = experiment: Antitumor activity in the mice with intraperitoneal implanted L1210 lymphoid leukemia at the dose 25 mg/kg/day x 5 was determined as percentage increase in the life span as compared with control tumor bearers; assay type: functional; settings: Mus musculus, L1210, ip
Summary of the method: (§1)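 Female C3D2F1/J mice (C3H/HeJ × DBA/2J), groups of six to eight, average weight 25 g. Each mouse got 1 × 10^6 L1210 ascites cells ip, taken from DBA/2Ha donor mice bearing 3-5 day tumors. Compound was dissolved in 0.154 N NaOH and neutralized with 0.154 N HCl (final 0.9% NaCl). Dosed ip daily ×5, starting 24 h after implant. Recorded body weight change on day 8, survival range, median survival and 30-day survivors. ILS = (T/C − 1) × 100.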

L1210 [2] = experiment: In Vitro evaluation for the antiproliferative activity by observing the growth inhibition of L1210 lymphoid leukemia cells in culture at 72 hour; assay type: functional, Mus musculus
Summary of the method: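 Growth of L1210 lymphoid leukemia cells in culture measured by Trypan blue exclusion of viable cells after 72 h of drug exposure. ED50 is the concentration giving 50% growth inhibition. In some runs the compound was first preincubated in medium at 37 °C for 24 or 48 h before the assay.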

L1210 [3] = experiment: Antitumor activity in mice with intraperitoneal implanted L1210 lymphoid leukemia at the dose 75 mg/kg/day x 5 was determined as weight change (g/mouse) on 8th day; assay type: functional
Summary of the method: (§2)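 C3D2F1/J female mice (C3H/HeJ × DBA/2J), groups of six to eight, average 25 g, inoculated ip with 1 × 10^6 L1210 ascites cells taken from DBA/2Ha donor mice carrying 3-5 day tumors. Compound dissolved in 0.154 N NaOH, then neutralized with 0.154 N HCl to give 0.9% NaCl. Given ip daily for 5 consecutive days starting 24 h after implantation. Body weight change per mouse recorded on day 8.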

L1210 [4] = experiment: Antitumor activity in mice with intraperitoneal implanted L1210 lymphoid leukemia at the dose 25 mg/kg/day x 5 was determined as weight change (g/mouse) on 8th day; assay type: functional; summary of the method: as §2
L1210 [5] = experiment: Antitumor activity in the mice with intraperitoneal implanted L1210 lymphoid leukemia at the dose 50 mg/kg/day x 5 was determined as percentage increase in the life span as compared with control tumor bearers; assay type: functional; settings: Mus musculus, L1210, ip
Summary of the method: (§3)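 C3D2F1/J female mice (C3H/HeJ female × DBA/2J male), groups of six to eight, average weight 25 g. Inoculated ip with 1 × 10^6 L1210 ascites cells taken from DBA/2Ha donor mice bearing 3-5 day old tumors. Compounds were dissolved in 0.154 N NaOH, neutralized with 0.154 N HCl (final 0.9% NaCl), and given ip daily for 5 days from 24 h post-implant. Median survival T/C; ILS = (T/C − 1) × 100; 30-day survivors counted.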

L1210 [6] = experiment: Antitumor activity in the mice with intraperitoneal implanted L1210 lymphoid leukemia at the dose 75 mg/kg/day x 5 was determined as Survival time in days; Range is 14- >45 days; assay type: functional, Mus musculus; summary of the method: as §3
L1210 [7] = experiment: Antitumor activity in the mice with intraperitoneal implanted L1210 lymphoid leukemia at the dose 25 mg/kg/day x 5 was determined as Survival time in days; Range is 8-21 days; assay type: functional, Mus musculus; summary of the method: as §1
L1210 [8] = experiment: Antitumor activity in the mice with intraperitoneal implanted L1210 lymphoid leukemia at the dose 50 mg/kg/day x 5 was determined and number of animals survived on 30 th day were reported; 0/8; assay type: functional, Mus musculus; summary of the method: as §1
L1210 [9] = experiment: Antitumor activity in the mice with intraperitoneal implanted L1210 lymphoid leukemia at the dose of 75 mg/kg/day x 5 was determined as mean survival of treated group compared to untreated; 18.5/9.5; assay type: functional, Mus musculus
L1210 [10] = experiment: Antitumor activity in the mice with intraperitoneal implanted L1210 lymphoid leukemia at the dose of 50 mg/kg/day x 5 was determined as mean survival of treated group compared to untreated; 19/8; assay type: functional, Mus musculus; summary of the method: as §3
L1210 [11] = experiment: Antitumor activity in the mice with intraperitoneal implanted L1210 lymphoid leukemia at the dose 75 mg/kg/day x 5 was determined as percentage increase in the life span as compared with control tumor bearers; assay type: functional; settings: Mus musculus, L1210, ip; summary of the method: as §3
L1210 [12] = experiment: Antitumor activity in mice with intraperitoneal implanted L1210 lymphoid leukemia at the dose 50 mg/kg/day x 5 was determined as weight change (g/mouse) on 8th day; assay type: functional; summary of the method: as §2
L1210 [13] = experiment: Antitumor activity in the mice with intraperitoneal implanted L1210 lymphoid leukemia at the dose 50 mg/kg/day x 5 was determined as Survival time in days; Range is 17-24 days; assay type: functional, Mus musculus; summary of the method: as §1
L1210 [14] = experiment: Antitumor activity in the mice with intraperitoneal implanted L1210 lymphoid leukemia at the dose 25 mg/kg/day x 5 was determined and number of animals survived on 30 th day were reported; 0/8; assay type: functional, Mus musculus; summary of the method: as §1
L1210 [15] = experiment: Antitumor activity in the mice with intraperitoneal implanted L1210 lymphoid leukemia at the dose of 25 mg/kg/day x 5 was determined as mean survival of treated group compared to untreated; 16/8.5; assay type: functional, Mus musculus; summary of the method: as §3
L1210 [16] = experiment: Antitumor activity in the mice with intraperitoneal implanted L1210 lymphoid leukemia at the dose 75 mg/kg/day x 5 was determined and number of animals survived on 30 th day were reported; 1/8; assay type: functional, Mus musculus; summary of the method: as §3
L1210 [17] = experiment: Antitumor activity in the mice with intraperitoneal implanted L1210 lymphoid leukemia at the dose 50 mg/kg/day x 5 was determined as Survival time in days; Range is 10-17 days; assay type: functional, Mus musculus; summary of the method: as §1
L1210 [18] = experiment: Antitumor activity in the mice with intraperitoneal implanted L1210 lymphoid leukemia at the dose 100 mg/kg/day x 5 was determined as percentage increase in the life span as compared with control tumor bearers; assay type: functional; settings: Mus musculus, L1210, ip; summary of the method: as §1
L1210 [19] = experiment: Antitumor activity in the mice with intraperitoneal implanted L1210 lymphoid leukemia at the dose of 100 mg/kg/day x 5 was determined as mean survival of treated group compared to untreated; 9.5/9; assay type: functional, Mus musculus; summary of the method: as §3
L1210 [20] = experiment: Antitumor activity in mice with intraperitoneal implanted L1210 lymphoid leukemia at the dose 100 mg/kg/day x 5 was determined as weight change (g/mouse) on 8th day; assay type: functional; summary of the method: as §2
L1210 [21] = experiment: Antitumor activity in the mice with intraperitoneal implanted L1210 lymphoid leukemia at the dose 25 mg/kg/day x 5 was determined as Survival time in days; Range is 7-15 days; assay type: functional, Mus musculus; summary of the method: as §1
L1210 [22] = experiment: Antitumor activity in the mice with intraperitoneal implanted L1210 lymphoid leukemia at the dose 100 mg/kg/day x 5 was determined and number of animals survived on 30 th day were reported; 0/8; assay type: functional, Mus musculus; summary of the method: as §1
L1210 [23] = experiment: Antitumor activity in the mice with intraperitoneal implanted L1210 lymphoid leukemia at the dose of 25 mg/kg/day x 5 was determined as mean survival of treated group compared to untreated; 11.5/9; assay type: functional, Mus musculus; summary of the method: as §3
L1210 [24] = experiment: Antitumor activity in the mice with intraperitoneal implanted L1210 lymphoid leukemia at the dose 100 mg/kg/day x 5 was determined as Survival time in days; Range is 8-13 days; assay type: functional, Mus musculus; summary of the method: as §1
L1210 [25] = experiment: Antitumor activity in the mice with intraperitoneal implanted L1210 lymphoid leukemia at the dose of 50 mg/kg/day x 5 was determined as mean survival of treated group compared to untreated; 13.5/9; assay type: functional, Mus musculus; summary of the method: as §3

Q: What does the source list for C[C@]12CC[C@H]3[C@@H](CCC4=CC(=O)CC[C@@]43C)[C@@H]1CC[C@@H]2C(=O)COP(=O)(O)OC[C@H]1O[C@@H](n2ccc(N)nc2=O)[C@@H](O)[C@@H]1O?
A: ILS at 25 mg/kg/day (L1210 [1]): 88%; ED 50 (L1210 [2]): 0.05 µM; Weight change (L1210 [3]): -0.09 g mouse-1; Weight change (L1210 [4]): -0.54 g mouse-1; ILS at 50 mg/kg/day (L1210 [5]): 138%; Survival time (L1210 [6]): 14 days; Survival time (L1210 [7]): 8 days; Survivors (L1210 [8]): 0; T/C (L1210 [9]): 18.5; T/C (L1210 [10]): 19; ILS at 75 mg/kg/day (L1210 [11]): 95%; Weight change (L1210 [12]): -0.94 g mouse-1; Survival time (L1210 [13]): 17 days; Survivors (L1210 [14]): 0; T/C (L1210 [15]): 16; Survivors (L1210 [16]): 1

Q: For C[C@@H]1C[C@H]2[C@@H]3CCC4=CC(=O)C=C[C@]4(C)[C@@]3(F)[C@@H](O)C[C@]2(C)[C@@]1(O)C(=O)COP(=O)(O)OC[C@H]1O[C@@H](n2ccc(N)nc2=O)[C@@H](O)[C@@H]1O, which Survival time (L1210 [17]) is on record?
A: Its Survival time is 10 days.

Q: What about the ILS at 100 mg/kg/day (L1210 [18]) of the same molecule?
A: The ILS at 100 mg/kg/day was 6%.

Q: And the ILS at 25 mg/kg/day (L1210 [1])?
A: The ILS at 25 mg/kg/day was 28%.

Q: What about the T/C (L1210 [19]) of the same molecule?
A: The T/C was 9.5.

Q: And the “ED 50” value (L1210 [2])?
A: The value was 0.08 µM.

Q: And the Weight change (L1210 [4])?
A: Its Weight change is -1.25 g mouse-1.

Q: And the ILS at 50 mg/kg/day (L1210 [5])?
A: Its ILS at 50 mg/kg/day is 50%.

Q: What about the Weight change (L1210 [20]) of the same molecule?
A: Its Weight change is -2.02 g mouse-1.

Q: What about the Survival time (L1210 [21]) of the same molecule?
A: Its Survival time is 7 days.

Q: What about the Survivors (L1210 [22]) of the same molecule?
A: The Survivors was 0.

Q: And the T/C (L1210 [23])?
A: Its T/C is 11.5.

Q: And the Survivors (L1210 [8])?
A: The Survivors was 0.

Q: And the Survival time (L1210 [24])?
A: Its Survival time is 8 days.

Q: And the Weight change (L1210 [12])?
A: The Weight change was -1.05 g mouse-1.

Q: What about the T/C (L1210 [25]) of the same molecule?
A: The T/C was 13.5.

Q: What about the Survivors (L1210 [14]) of the same molecule?
A: The Survivors was 0.
